Assay results reported in PubChem BioAssay.
Inconclusive results are not listed.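 Rule for the calls, unless noted: active = viability increase at or above a cutoff of the median across tested compounds plus 3 SD (cut at about 8.5% in these data, passing the limit was not always enough); inconclusive = some gains above the cutoff, reason not given; inactive = the rest.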

Experiments:
[1] = OD615 S. cerevisiae growth inhibition, permissive medium, pilot counter-assay, permissive growth control for S. cerevisiae lifespan shortening project (AID 705;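 active = growth inhibition above 25% in both replicates, a cutoff set 3 SD above the mean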); conditions: OD615, 24 h, at 10 µM, stronger effect = higher value
How it was run: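 System: engineered DeaD yeast; Medium: permissive raffinose/galactose medium; Compound dosing: 10 µM single dose, 0.25% DMSO; Incubation: 4 h cell pre-growth, 24 h exposure at 30 °C; Technique: OD at 615 nm; Evaluation: growth inhibition from lowered OD615 after 24 h.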

[2] = Restrictive medium S. cerevisiae growth inhibition, OD615, pilot screen of yeast lifespan reduction project, restrictive growth control (AID 706;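 active = growth inhibition above a set limit, 3 SD over mean compound inhibition, in both replicates, cut at about 43% in these data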;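 note: modified DeaD lifespan yeast strain shifted to restrictive glucose medium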); conditions: OD615, 48 h, at 10 µM, stronger effect = higher value
How it was run: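 Material: modified S. cerevisiae; buffer or medium: CSMM-D glucose medium; doses: one concentration, 10 µM final, 0.25% DMSO; incubation: 48 h compound exposure at 30 °C; detection: optical density at 615 nm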

[3] = viability gain of MRP-1-high H69AR cells under doxorubicin, pilot screen, MRP-1 activator project, CellTiter-Glo, duplicate (AID 807); conditions: H69AR viability with doxorubicin, CellTiter-Glo luminescence; at 10 µM; stronger effect = higher value;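 note: compound pretreatment 18-22 h then 72 h combined with doxorubicin; 0% = doxorubicin alone and 100% = vehicle without doxorubicin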
[4] = growth suppression of beta-catenin knockout HCT116, pilot screen, human colon tumor cells (AID 823;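 active = cell viability at or below a set limit in both duplicate runs, the limit being the all-compound median minus 4 SD, cut at about 23% in these data, passing the limit was not always enough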;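 note: 0% = wells killed by 20 µM Hyamine and 100% = untreated DMSO cell wells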); conditions: CellTiter-Glo, 60 h, at 10 µM, stronger effect = lower value
[5] = growth suppression of PTEN-deleted HCT116, pilot screen, cell-based, HCT116 clonal line, CellTiter-Glo (AID 824;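 active = viability at or below 27.92% in each of two runs, the all-compound median minus 4 SD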;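 note: 0% = 20 µM Hyamine control and 100% = vehicle cell control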); conditions: 60 h, at 10 µM, stronger effect = lower value
[6] = inhibitors of the yeast RAM network, pilot screen, dse1pr::URA3 reporter, 5-FOA selection (AID 869;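 active = inhibition over a set limit, the all-compound mean plus 3 SD, in both replicate runs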;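 note: 0% = DMSO wells with no growth and 100% = 10 µM 1-NA-PP1 with full growth; RAM network block rescues cells from 5-FOA so hits raise OD615 growth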); conditions: S. cerevisiae dse1pr::URA3 5-FOA growth, OD615, 2 d; at 10 µM; stronger effect = higher value; strain carries analog-sensitive mutant Cbk1 kinase
[7] = RAM signaling pathway blockade in yeast – S. cerevisiae, Pdr1DBD-CYC8 efflux-inhibited sensitized strain, primary screen (AID 1298;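 active = RAM network inhibition above 8.4% in each of two replicates, 3 SD over the compound average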;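 note: 0% = DMSO untreated cells without growth and 100% = 10 µM 1-NA-PP1 full growth; higher means more yeast growth rescued from 5-FOA killing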); conditions: S. cerevisiae cbk1-as DSE1-URA3 strain, 5-FOA growth OD615, 2 d; at 50 µM; stronger effect = higher value

CCOC(=O)c1cccc(NC(=O)CNC(=O)C2CCCCC2)c1
inactive: growth inhibition [1] 3.97% | growth inhibition [2] 2.92% | viability increase [3] -0.32% | viability [4] 96.1% | viability [5] 99.2% | inhibition [6] 0.655% | RAM network inhibition [7] -0.72%

COc1ccc(OCc2nnc(SCC(=O)O)n2N)cc1
inactive: growth inhibition [1] -6.54% | growth inhibition [2] 5.32% | viability increase [3] 1.25% | viability [4] 106% | viability [5] 94.8% | inhibition [6] 0.66% | RAM network inhibition [7] -2.27%

O=C(Nc1ccccn1)c1cccc(S(=O)(=O)N2CCOCC2)c1
inactive: growth inhibition [1] 6.61% | growth inhibition [2] -0.23% | viability increase [3] -1.53% | viability [4] 102% | viability [5] 98.3% | inhibition [6] 1.09% | RAM network inhibition [7] 2.13%

C=C(C)Cn1c(C(C)NC(=O)CCC)nc2ccccc21 (stereo not given)
inactive: growth inhibition [1] -26.1% | growth inhibition [2] -7.25% | viability increase [3] -3.54% | viability [4] 83.9% | viability [5] 86.7% | inhibition [6] 1.8% | RAM network inhibition [7] 0.47%

O=C(COC(=O)C1CC(=O)N(C2CCCCC2)C1)c1ccc(F)cc1 (stereo not given)
inactive: growth inhibition [1] -2.56% | growth inhibition [2] 0.43% | viability increase [3] -2.49% | viability [4] 108% | viability [5] 101% | inhibition [6] 0.95% | RAM network inhibition [7] 2.97%

NC(=O)C1CCN(C(=O)c2cnn(-c3ccccc3)c2NC(=O)c2ccco2)CC1
inactive: growth inhibition [1] -2.77% | growth inhibition [2] 1.08% | viability increase [3] -4.39% | viability [4] 99.7% | viability [5] 98.8% | inhibition [6] 1.67% | RAM network inhibition [7] 5.39%

Cn1c(C(=O)N2CCN(c3ccc(Cl)cc3)CC2)cc2c(=O)n(C)c3ccccc3c21
inactive: growth inhibition [1] -9.61% | growth inhibition [2] 2.92% | viability increase [3] -0.43% | viability [4] 93% | viability [5] 90.6% | inhibition [6] 2.57% | RAM network inhibition [7] 2.59%

O=C1C(=C(O)c2ccccc2)C(=O)c2ccccc21
inactive: growth inhibition [1] -20.4% | growth inhibition [2] 2.15% | viability increase [3] -3.04% | viability [4] 107% | viability [5] 103% | inhibition [6] -0.26% | RAM network inhibition [7] -1.88%

COc1ccc(-c2nc(C(N)=O)c3[nH]c(=O)n(-c4ccccc4OC)c3n2)c(OC)c1
inactive: growth inhibition [1] -0.775% | growth inhibition [2] 4.02% | viability increase [3] -4.59% | viability [4] 74.1% | viability [5] 63.2% | inhibition [6] 0.63% | RAM network inhibition [7] 0.1%

O=C(Oc1cccnc1)c1cccc(Cl)c1
inactive: growth inhibition [1] 6.51% | growth inhibition [2] 20.1% | viability increase [3] -0.55% | viability [4] 101% | viability [5] 97.5% | inhibition [6] 0.79% | RAM network inhibition [7] -2.15%

CCOC(=O)c1c(C)c(C(=O)O)n(C)c1C
inactive: growth inhibition [1] -12.4% | growth inhibition [2] -19.7% | viability increase [3] 0.64% | viability [4] 99.5% | viability [5] 94.6% | inhibition [6] 2.54% | RAM network inhibition [7] 2.91%

O=[n+]1c2c(n([O-])c3c1CCCC3)CCCCC2
inactive: growth inhibition [1] -3.03% | growth inhibition [2] -9.11% | viability increase [3] 0.93% | viability [4] 102% | viability [5] 99.5% | inhibition [6] 0.345% | RAM network inhibition [7] -0.51%

Cn1c(=NC(=O)C2CC2)sc2cc(F)cc(F)c21
inactive: growth inhibition [1] -0.79% | growth inhibition [2] 8.89% | viability increase [3] -4.58% | viability [4] 91.3% | viability [5] 92.6% | inhibition [6] 1.81% | RAM network inhibition [7] 7.52%

CN1CCN(c2cc(=O)n(-c3ccc(Cl)cc3)c(=O)[nH]2)CC1
inactive: growth inhibition [1] -1.55% | growth inhibition [2] -1.23% | viability increase [3] 0.27% | viability [4] 108% | viability [5] 102% | inhibition [6] 0.42% | RAM network inhibition [7] 2.42%

COC(=O)C1(C)Nc2ccccc2C(=O)N1c1ccccc1C (stereo not given)
inactive: growth inhibition [1] -7.67% | growth inhibition [2] -8.55% | viability increase [3] -0.74% | viability [4] 104% | viability [5] 102% | inhibition [6] 2.51% | RAM network inhibition [7] 5.2%
